Legend:
Rattus norvegicus [1] = assay: Changes in diastolic Blood pressure following iv administration at (4.12 umol/kg) anesthetized rats; assay type: functional
Summary of the method: (§1)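 Adult male Wistar rats (280 ± 5 g) anesthetized with 10% (w/v) ethylurethane in saline, 1 mL/100 g ip. Trachea cannulated for spontaneous breathing, body temperature held at 37 °C, 60 min stabilization. Single iv injection into the femoral vein of a saline-dissolved drug, dose expressed as free base; n = 4 per drug. Aortic systolic/diastolic BP recorded via a femoral artery catheter and pressure transducer; peak change taken.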

Rattus norvegicus [2] = assay: Changes in systolic Blood pressure following iv administration at (4.12 umol/kg) anesthetized rats; assay type: functional; summary of the method: as §1
Rattus norvegicus [3] = assay: Changes in systolic blood pressure following iv administration at 4.12 umol/kg in anesthetized rats; assay type: functional, Artery; summary of the method: as §1
Rattus norvegicus [4] = assay: Changes in diastolic blood pressure following iv administration at 4.12 umol/kg in anesthetized rats; assay type: functional, Artery; summary of the method: as §1
Rattus norvegicus [5] = assay: Changes in systolic blood pressure following iv administration at (4.12 umol/kg) anesthetized rats; assay type: functional; summary of the method: as §1
Rattus norvegicus [6] = assay: Changes in diastolic blood pressure following iv administration at (4.12 umol/kg) anesthetized rats; assay type: functional; summary of the method: as §1
Rattus norvegicus [7] = assay: Changes in systolic Blood pressure following iv administration at (25 umol/kg) anesthetized rats; assay type: functional; summary of the method: as §1
Rattus norvegicus [8] = assay: Changes in diastolic Blood pressure following iv administration at (25 umol/kg) anesthetized rats; assay type: functional; summary of the method: as §1
Rattus norvegicus [9] = assay: Changes in systolic blood pressure following iv administration at (12 umol/kg)anesthetized rats; assay type: functional; summary of the method: as §1
Rattus norvegicus [10] = assay: Changes in diastolic blood pressure following iv administration at (12 umol/kg)anesthetized rats; assay type: functional; summary of the method: as §1
Rattus norvegicus [11] = assay: Changes in systolic Blood pressure following iv administration at (5 umol/kg) anesthetized rats; assay type: functional; summary of the method: as §1
Rattus norvegicus [12] = assay: Changes in diastolic Blood pressure following iv administration at (5 umol/kg) anesthetized rats; assay type: functional; summary of the method: as §1
Rattus norvegicus [13] = assay: Changes in systolic Blood pressure following iv administration at (8 umol/kg) anesthetized rats; assay type: functional; summary of the method: as §1
Rattus norvegicus [14] = assay: Changes in diastolic Blood pressure following iv administration at (8 umol/kg) anesthetized rats; assay type: functional; summary of the method: as §1

For `COc1ccc(/C=C/C(=O)NCCN=C(N)N)cc1OC.CS(=O)(=O)O`, the Blood pressure (Rattus norvegicus [1]) was -33 mmHg and the Blood pressure (Rattus norvegicus [2]) was -29 mmHg.
`COc1ccc(/C=C/C(=O)NCCCCN=C(N)N)cc1OC.CS(=O)(=O)O` gave a Blood pressure (Rattus norvegicus [3]) of -21 mmHg and a Blood pressure (Rattus norvegicus [4]) of -30 mmHg.
`COc1ccc(C(=O)NCCCC/N=C(\N)NCC=C(C)C)cc1.CS(=O)(=O)O` showed a Blood pressure (Rattus norvegicus [1]) of -31 mmHg and a Blood pressure (Rattus norvegicus [2]) of -28 mmHg.
In the case of `COc1ccc(/C=C/C(=O)NCCCN=C(N)N)cc1OC.CS(=O)(=O)O`, the Blood pressure (Rattus norvegicus [1]) is reported as -28 mmHg and the Blood pressure (Rattus norvegicus [2]) is reported as -24 mmHg.
Compound `COc1ccc(C=CC(=O)NCCCCN=C(N)N)cc1OC` has a Blood pressure (Rattus norvegicus [1]) of -10 mmHg and a Blood pressure (Rattus norvegicus [2]) of -12 mmHg.
With `COc1ccc(/C=C/C(=O)NCCCCCCN=C(N)N)cc1OC.CS(=O)(=O)O` the Blood pressure (Rattus norvegicus [5]) was -14 mmHg and the Blood pressure (Rattus norvegicus [6]) was -36 mmHg.
`COc1ccc(/C=C/C(=O)NCCCCCN=C(N)N)cc1OC.CS(=O)(=O)O` showed a Blood pressure (Rattus norvegicus [1]) of -27 mmHg and a Blood pressure (Rattus norvegicus [2]) of -17 mmHg.
`N=C(N)NCCN1CCCCCCC1` [GUANETHIDINE] gave a Blood pressure (Rattus norvegicus [7]) of -32 mmHg and a Blood pressure (Rattus norvegicus [8]) of -23 mmHg.
In the case of `C[N+](C)(C)CCCCCC[N+](C)(C)C.[Cl-].[Cl-]` [HEXAMETHONIUM CHLORIDE], the Blood pressure (Rattus norvegicus [9]) is reported as -46 mmHg and the Blood pressure (Rattus norvegicus [10]) is reported as -30 mmHg.
`COc1ccc(Cc2nccc3cc(OC)c(OC)cc23)cc1OC` [PAPAVERINE] was tested, and the Blood pressure (Rattus norvegicus [11]) was -21 mmHg and the Blood pressure (Rattus norvegicus [12]) was -16 mmHg.
For `COC(=O)[C@H]1[C@H]2C[C@@H]3c4[nH]c5cc(OC)ccc5c4CCN3C[C@H]2C[C@@H](OC(=O)c2cc(OC)c(OC)c(OC)c2)[C@@H]1OC` [RESERPINE], the Blood pressure (Rattus norvegicus [13]) was -34 mmHg and the Blood pressure (Rattus norvegicus [14]) was -27 mmHg.
